Calls of active or inactive are those of the source. The rule behind the calls is not given here.
Legend:
Androgen receptor [1] = molecular target: T1, Androgen receptor (Homo sapiens, UniProt P10275); type: cell-based, LNCaP
T1 sequence (P10275 whole entry): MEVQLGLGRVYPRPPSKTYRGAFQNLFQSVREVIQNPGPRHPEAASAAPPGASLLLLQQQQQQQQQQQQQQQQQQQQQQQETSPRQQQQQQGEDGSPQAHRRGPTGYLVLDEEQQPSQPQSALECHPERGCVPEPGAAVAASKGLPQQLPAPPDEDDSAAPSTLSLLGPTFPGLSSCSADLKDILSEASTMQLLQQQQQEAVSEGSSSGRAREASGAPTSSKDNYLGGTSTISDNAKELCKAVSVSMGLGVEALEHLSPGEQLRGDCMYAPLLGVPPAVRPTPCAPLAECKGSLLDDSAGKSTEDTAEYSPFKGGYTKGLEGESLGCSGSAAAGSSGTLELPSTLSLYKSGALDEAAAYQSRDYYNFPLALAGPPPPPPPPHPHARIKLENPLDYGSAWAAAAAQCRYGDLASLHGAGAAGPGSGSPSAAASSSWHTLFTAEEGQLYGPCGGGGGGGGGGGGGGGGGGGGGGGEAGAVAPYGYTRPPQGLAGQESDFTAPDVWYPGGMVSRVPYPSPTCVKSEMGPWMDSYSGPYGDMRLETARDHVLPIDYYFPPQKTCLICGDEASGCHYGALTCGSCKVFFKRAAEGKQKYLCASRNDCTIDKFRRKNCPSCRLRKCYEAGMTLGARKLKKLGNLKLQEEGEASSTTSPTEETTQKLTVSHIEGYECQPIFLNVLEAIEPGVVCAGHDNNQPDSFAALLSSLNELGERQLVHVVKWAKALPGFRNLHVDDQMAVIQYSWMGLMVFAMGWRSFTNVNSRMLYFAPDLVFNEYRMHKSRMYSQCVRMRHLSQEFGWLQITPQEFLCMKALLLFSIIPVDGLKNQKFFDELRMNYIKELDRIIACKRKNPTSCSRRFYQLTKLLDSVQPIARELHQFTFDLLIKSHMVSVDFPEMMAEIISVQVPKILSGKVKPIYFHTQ

[2] = molecular target: T2, Androgen receptor (Homo sapiens) (UniProt P10275); assay: Displacement of fluormone-AL green from GST-tagged androgen receptor LBD (unknown origin) at 10 uM measured after 4 hrs by fluorescence polarization assay; conditions: filed as antagonist
T2 sequence (whole entry): T1 sequence (P10275 whole entry)
How it was run: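 PolarScreen AR competitor assay. Compound mixed with GST-tagged AR-LBD and Fluormone AL Green in AR Green assay buffer, incubated 4 h at room temperature protected from light. Fluorescence polarization (mP) measured.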

LNCaP [3] = assay: Effect on prostate specific antigen mRNA expression in human LNCaP cells at 0.1 to 10 uM measured after 48 hrs by SYBR green dye based qPCR analysis; type: functional, cell-based; conditions: dose 0.1-10 µM
How it was run: (§1)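 LNCaP cells kept in medium with 5% charcoal-stripped serum in six-well plates. Treated with DHT 5 nM plus compound at 0.1, 1 or 10 μM, or DMSO. mRNA extracted 48 h after treatment, reverse transcribed and quantified by qPCR.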

NIH3T3 = assay: Cytotoxicity against mouse NIH/3T3 cells assessed as reduction in cell viability at 50 uM after 24 hrs by MTT assay; type: cell-based; conditions: nih3t3, 24 h
LNCaP C4-2 = assay: Antiproliferative activity against human LNCaP C4-2 cells assessed as reduction in cell proliferation measured after 72 hrs by MTT assay; type: functional, cell-based
How it was run: (§2)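 LNCaP, C4-2, PC3 and DU145 seeded in RPMI-1640 with 5% charcoal-stripped serum (LNCaP 3×10^3, the others 1.5×10^3 cells/well). After 24 h at 37 °C, treated with 5 nM DHT and serial compound dilutions for 72 h. MTT 4 h, formazan dissolved overnight in 10% SDS-0.1% HCl-PBS. A570 read with 650 nm reference.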

LNCaP [4] = assay: Antiproliferative activity against human LNCaP cells assessed as reduction in cell proliferation measured after 72 hrs by MTT assay; type: functional, cell-based
How it was run: as §2

PC-3 = assay: Antiproliferative activity against human PC-3 cells assessed as reduction in cell proliferation measured after 72 hrs by MTT assay; type: functional, cell-based
How it was run: as §2

[5] = molecular target: T2, Androgen receptor (Homo sapiens); assay: Antagonist activity at androgen receptor in human LNCaP cells assessed as reduction in DHT-induced TMPRSS2 mRNA expression after 48 hrs by SYBR green dye based qPCR analysis; type: cell-based; conditions: filed as antagonist
How it was run: as §1

DU-145 = assay: Antiproliferative activity against human DU-145 cells assessed as reduction in cell proliferation measured after 72 hrs by MTT assay; type: functional, cell-based
How it was run: as §2

[6] = molecular target: T3, Prostate-specific antigen (Homo sapiens, UniProt P07288); assay: Inhibition of prostate specific antigen in human LNCaP cells; type: cell-based
T3 sequence (P07288 whole entry): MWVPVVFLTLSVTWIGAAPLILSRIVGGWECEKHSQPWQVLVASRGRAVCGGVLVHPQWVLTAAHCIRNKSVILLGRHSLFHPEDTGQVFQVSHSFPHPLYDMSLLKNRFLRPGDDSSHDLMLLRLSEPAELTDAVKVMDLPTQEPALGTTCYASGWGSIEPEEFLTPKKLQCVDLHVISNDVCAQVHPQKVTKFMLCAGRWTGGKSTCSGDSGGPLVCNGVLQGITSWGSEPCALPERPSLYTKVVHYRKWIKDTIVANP

[7] = molecular target: T2, Androgen receptor (Homo sapiens); assay: Antagonist activity at androgen receptor in human LNCaP cells transfected with ARR2 PB-eGFP assessed as inhibition of DHT-induced transcriptional activity at 10 uM measured after 3 days by fluorescence assay relative to control; type: cell-based; conditions: filed as antagonist, time 3.0 day
How it was run: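 LNCaP-ARR2PB-eGFP reporter cells in RPMI-1640 starved 5 days in 5% charcoal-stripped serum. Seeded at 3.5×10^4 cells/well, 24 h at 37 °C, 5% CO2. Co-treated with 5 nM DHT and compound at 10 µM (screen) or 0–50 µM. Fluorescence read after 3 days (ex 485, em 535 nm).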

Androgen receptor [8] = molecular target: T1, Androgen receptor; assay: Displacement of fluormone-AL green from GST-tagged androgen receptor LBD (unknown origin) measured after 4 hrs by fluorescence polarization assay

IC50 (Androgen receptor [1]) | inhibition [2] | SMILES | Activity (LNCaP C4-2) | Activity (PC-3) | Activity (DU-145) | other results
220 nM | Active | Fc1ccccc1C1Nc2ccc3ccccc3c2C2C=CCC21 (stereo unspecified) | – | – | – | –
150 nM | Active | Brc1ccc(C2Nc3ccc4ccccc4c3C3C=CCC32)cc1 (stereo unspecified) | Active | Active | Active | Activity (LNCaP [3]): Active; Activity (NIH3T3): Non-Toxic; Activity (LNCaP [4]): Active; Activity [5]: Dose-dependent effect
1920 nM | Active | Clc1ccc(C2Nc3ccc4ccccc4c3C3C=CCC32)cc1 (stereo unspecified) | – | – | – | –
20400 nM | – | Clc1ccc(C2Nc3ccc4ccccc4c3C3OCCCC23)c(Cl)c1 (stereo unspecified) | – | – | – | –
5600 nM | – | c1ccc(C2Nc3ccc4ccccc4c3C3C4CCC(C4)C23)cc1 (stereo unspecified) | – | – | – | –
820 nM | Active | CCOC(=O)C1Nc2ccc3ccccc3c2C2C=CCC12 (stereo unspecified) | – | – | – | –
– | – | CNC(=O)c1ccc(N2C(=S)N(c3ccc(C#N)c(C(F)(F)F)c3)C(=O)C2(C)C)cc1F [ENZALUTAMIDE] | Active | Active | Active | IC50 [6]: 130 nM; Activity (LNCaP [4]): Active
7450 nM | – | Clc1ccc(C2Nc3ccc4ccccc4c3C3C4CCC(C4)C23)cc1 (stereo unspecified) | – | – | – | –
2400 nM | Active | Clc1ccccc1C1Nc2ccc3ccccc3c2C2C=CCC21 (stereo unspecified) | Active | Active | Active | inhibition [7]: > 50%; Activity (NIH3T3): Non-Toxic; IC50 (Androgen receptor [8]): 4020 nM

Source: ChEMBL document CHEMBL4680213, “Novel androgen receptor antagonist identified by structure-based virtual screening, structural optimization, and biological evaluation” (Eur J Med Chem, 2020)
